ROMK mod: human ROMK K+ channel modulation, primary screen; P48048; Tet-inducible ROMK, thallium flux fluorescence; actives lie on both sides; B-score at 10 µM; 130,000 compounds, 2% hits; AID 1918;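 active = signal ratio slope over the read window, or its plate-corrected B-score, at least 3 SD from the plate mean, either direction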;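 note: B-score of the F/F0 ratio slope over 7 to 12 s after thallium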
Target sequence (P48048 whole entry, looked up): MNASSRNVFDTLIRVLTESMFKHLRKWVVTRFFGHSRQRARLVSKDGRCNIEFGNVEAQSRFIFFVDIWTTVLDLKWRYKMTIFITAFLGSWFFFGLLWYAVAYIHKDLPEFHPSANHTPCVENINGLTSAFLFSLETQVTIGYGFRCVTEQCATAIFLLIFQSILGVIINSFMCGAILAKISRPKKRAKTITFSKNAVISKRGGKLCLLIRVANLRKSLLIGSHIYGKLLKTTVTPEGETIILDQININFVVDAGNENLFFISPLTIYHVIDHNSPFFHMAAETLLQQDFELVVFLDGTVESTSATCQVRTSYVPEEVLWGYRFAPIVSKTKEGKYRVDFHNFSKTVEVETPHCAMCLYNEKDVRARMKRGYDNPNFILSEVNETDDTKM
PKD1 kinase inh: blocks activity of human protein kinase D1 | 200,000 compounds, 0.056% hits | Q15139 | PKD1 kinase fluorescence polarization assay | inhibition, % (no concentration beside the values); in the data active = inhibition above about 50%
Rad51 HR inh: blocks human Rad51 in homologous recombination | hRad51 DNA strand exchange, fluorescence dequenching | inhibition, % at 10 µM | 200,000 compounds, 0.085% hits | AID 1385;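 active = inhibition above 40% at the single screening dose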
Target sequence (Q06609 whole entry, looked up): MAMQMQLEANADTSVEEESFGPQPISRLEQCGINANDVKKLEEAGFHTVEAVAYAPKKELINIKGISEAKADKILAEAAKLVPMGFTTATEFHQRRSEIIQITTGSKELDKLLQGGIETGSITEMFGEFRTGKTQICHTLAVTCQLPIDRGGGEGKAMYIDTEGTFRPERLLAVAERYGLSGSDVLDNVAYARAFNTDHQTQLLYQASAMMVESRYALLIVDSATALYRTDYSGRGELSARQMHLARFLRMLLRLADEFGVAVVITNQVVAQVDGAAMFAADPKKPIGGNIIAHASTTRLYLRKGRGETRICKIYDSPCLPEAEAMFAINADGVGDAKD
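Material: human Rad51–ssDNA filaments; Probe or stimulus: labelled 47-mer dsDNA for strand exchange; Doses: single 10 µM dose; Incubation: 37 °C 15-min filament assembly, 30-min compound preincubation, 15-min exchange; Technique: FRET fluorescence dequenching, excitation 485 nm, emission 520 nm; Measure: Fluorescence-based percent inhibition, control- and blank-normalised; Benchmarks: plate control and blank wells.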
Cl transport mod: modulators of human KCC2 chloride dependent transport | AID 1456 | 190,000 compounds, 2.2% hits | Q9H2X9 | KCC2 cells, thallium flux FluoZin-2 fluorescence | B-score of Tl+ flux slope (higher = more flux/activation; lower = inhibition) at 10 µM;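 active = thallium flux slope and its plate-corrected score both differing from the plate sample mean at a set confidence after two filtering rounds, in either direction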;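 note: slope of fluorescence scaled to starting intensity during 10 to 20 s after thallium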
KCC2 secondary: KCC2 (human) modulation, secondary assay; AID 1713; HEK293-KCC2, thallium flux, FluoZin2 fluorescence; stronger effect = higher value; 3,700 compounds, 15% hits; normalised thallium flux (F/F0 slope) at 10 µM; shares compounds with Cl transport mod;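 active = thallium flux slope above the same plate's solvent-only control mean plus 3 SD; inconclusive = the two replicate wells disagree; inactive = no significant difference from solvent-only control wells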
KCC2 bumet counter: thallium flux persisting under bumetanide in KCC2 cells, counter-screen secondary assay. shares compounds with Cl transport mod. HEK293-KCC2 + bumetanide/ouabain, thallium flux FluoZin2; stronger effect = higher value. normalized thallium flux at 10 µM. 3,700 compounds, 49% hits. AID 1714;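 active = thallium entry rate above the same plate's blocked-transporter control wells by more than 3 SD; inconclusive = the two repeat wells disagree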;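 note: raw slope of fluorescence over initial fluorescence between 10 and 20 s after thallium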
KCC2 sec2: confirmation of human KCC2 transport modulators. shares compounds with Cl transport mod. HEK293-KCC2, thallium flux FluoZin2 fluorescence; actives lie on both sides; F/F0 rise rate, 10–20 s post-thallium. normalized thallium flux at 10 µM. 3,700 compounds, 23% hits. AID 1715;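 active = thallium flux slope more than 3 SD above or below the plate's solvent-only control mean, mostly below; inconclusive = the two repeat wells disagreed; inactive = no significant shift from solvent-only controls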
HEK293 Tl flux: acts in parental HEK cells, KCC2 counter-screen; HEK293 parental cells, thallium flux FluoZin2, ouabain; baseline-ratio fluorescence slope, 10–20 s after thallium; thallium flux rate (normalised fluorescence) at 10 µM; shares compounds with Cl transport mod; 3,700 compounds, 46% hits;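 active = thallium flux rate significantly above the same plate's solvent-only control wells, beyond their mean plus 3 SD; inconclusive = the two replicate wells gave conflicting results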
KCC2 retest ouab: confirmation of human KCC2 modulators with ouabain; shares compounds with Cl transport mod; HEK293-KCC2, thallium flux FluoZin2 fluorescence; bidirectional: low = inhibitor, high = activator; raw Tl+ flux slope (below DMSO = inhibition, above = activation) at 10 µM; 3,700 compounds, 48% hits; AID 1717;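 active = thallium flux slope beyond 3 SD from same-plate DMSO control mean in most replicates, usually higher, sometimes lower; inconclusive = repeat tests gave conflicting results; inactive = no significant difference from controls in most replicates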;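 note: slope of initial-normalized fluorescence between seconds 10 and 20 after thallium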
HEK293 Tl flux2: parental HEK flux effect, counter-screen 2 | shares compounds with Cl transport mod | 3,700 compounds, 33% hits | HEK293 parental, thallium flux FluoZin-2 fluorescence slope | thallium flux slope at 10 µM | AID 1718;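 active = thallium flux slope above the same plate's solvent-control mean plus 3 SD in both duplicate wells; inconclusive = duplicate wells that disagreed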;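 note: run without ouabain in cells lacking the KCC2 cotransporter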
A number is an active result; n = inactive; u = inconclusive; x = not tested or not shown. The list is not random: actives were taken first. Their share in the collection is about 3%.

SMILES	ROMK mod	PKD1 kinase inh	Rad51 HR inh	Cl transport mod	KCC2 secondary	KCC2 bumet counter	KCC2 sec2	HEK293 Tl flux	KCC2 retest ouab	HEK293 Tl flux2
COc1ccc(-c2csc(NC(=O)c3nc(-c4ccccc4)oc3C)n2)cc1	x	n	n	n	x	x	x	x	x	x
S=C(NCc1ccco1)N/N=C/c1ccccc1Cl	n	n	n	7.27	n	0.0175	n	0.00949	0.0336	u
Cc1onc(-c2ccccc2Cl)c1NC(=O)NCc1cccs1	x	x	n	n	x	x	x	x	x	x
O=C(/C=C/Nc1nccs1)C(F)(F)Cl	n	n	n	8.9	u	0.017	0.038	0.016	u	0.015
O=C(OCC(=O)N1CCc2ccccc2C1)c1ccc(N2CCOCC2)c([N+](=O)[O-])c1	x	n	n	-4.3	n	n	0.022	n	u	n
Cc1ccc2nc3c(cc2c1)CN(Cc1ccco1)C(=NCC1CCCO1)S3 (stereo not drawn)	x	n	n	3	n	u	n	n	n	n
CCC(C)NS(=O)(=O)c1ccc(F)c(C(=O)Nc2c(F)cc(F)cc2Br)c1 (stereo not drawn)	n	n	n	n	x	x	x	x	x	x
Cc1nn(-c2ccccc2)c(C)c1/C=N\NS(=O)(=O)c1ccc(Cl)cc1	n	n	n	n	x	x	x	x	x	x
CCC(Oc1ccccc1)C(=O)Nc1ncc([N+](=O)[O-])s1 (stereo not drawn)	n	n	n	-2.78	n	u	n	n	0.0166	n
O=C(Nc1nnc(C2CC2)s1)C1COc2ccccc2O1 (stereo not drawn)	x	n	n	n	x	x	x	x	x	x
Cc1nn(-c2ccccc2)c2nc(C(F)(F)F)[nH]c(=O)c12	x	n	n	n	x	x	x	x	x	x
Cc1ccc(S(=O)(=O)NCc2ccco2)cc1C	n	n	n	n	x	x	x	x	x	x
O=c1c2ccccc2nnn1Cc1ccccn1	n	n	n	-5	n	u	n	n	n	n
COc1ccc(-c2csc(NC(=O)c3cccc(S(=O)(=O)N4CCN(C)CC4)c3)n2)cc1	x	n	n	n	x	x	x	x	x	x
CSc1ncc(Cl)c(C(=O)Nc2cccc(C)c2)n1	x	n	n	n	x	x	x	x	x	x
CCOC(=O)c1c(NC(=O)Cn2cnc([N+](=O)[O-])n2)sc(C)c1C	n	n	n	n	x	x	x	x	x	x
CCC1=NN2C(=N)/C(=C\c3cccn3-c3c(C)cccc3C)C(=O)N=C2S1	n	n	n	9.04	u	0.0282	n	0.0324	0.0297	0.0146
O=[N+]([O-])c1ccc(COc2ccc(Br)cc2CN2CCOCC2)cc1	n	n	n	n	x	x	x	x	x	x
Cc1cc2cc(CN(Cc3ccco3)C(=O)C3CCCCC3)c(=O)[nH]c2cc1C	n	n	n	x	x	x	x	x	x	x
CCN(CC)C(=S)NC(=O)c1ccc(F)cc1	n	n	n	34	n	0.052	0.049	0.033	0.047	0.042
O=C(COC(=O)[C@@H]1CC(O)CN1S(=O)(=O)c1ccc2c(c1)OCCO2)NCc1ccc(F)cc1 (stereo partly drawn)	n	n	n	n	x	x	x	x	x	x
Cc1ccc(-n2c([C@@H]3C[C@H]3c3ccccc3)n[nH]c2=S)cc1	x	n	n	n	x	x	x	x	x	x
Cc1ccc(C2=CSC3=NNC4(CCCCC4)NN23)cc1	n	n	n	-4.4	n	0.0058	0.024	n	u	n
CC1Cc2ccccc2N1C(=O)CCn1c(=O)sc2ccccc21 (stereo not drawn)	x	x	n	-1.7	0.00407	0.00325	0.0213	u	0.0127	u
Cc1occc1C(=O)N/N=C/c1ccc(Br)s1	n	n	x	78	u	0.03	n	0.036	0.052	0.022
SMILES	ROMK mod	PKD1 kinase inh	Rad51 HR inh	Cl transport mod	KCC2 secondary	KCC2 bumet counter	KCC2 sec2	HEK293 Tl flux	KCC2 retest ouab	HEK293 Tl flux2
CCc1ccc(NC(=S)N(CCN2CCOCC2)Cc2ccccc2F)cc1	n	n	n	n	x	x	x	x	x	x
COc1cc2c(=O)n(CCCC(=O)NCC3CCCO3)c(=O)n(CC(=O)c3ccc(F)cc3)c2cc1OC (stereo not drawn)	n	n	n	n	x	x	x	x	x	x
Cc1cc(C)nc(N2CCCC(C(=O)NC(C)C)C2)n1 (stereo not drawn)	n	n	n	x	x	x	x	x	x	x
CCn1c(=O)n(CCOC)c(=O)c2c3c(sc21)CCCC3	n	n	n	n	x	x	x	x	x	x
COc1ccc(CCn2c(-c3ccc(OC)cc3)nc3c(c(=O)c4ccccc4n3C)c2=O)cc1	n	x	x	n	x	x	x	x	x	x
Cc1cc(NC(=O)CSc2ccc(-c3ccc(F)cc3)nn2)no1	x	n	n	-5.2	n	n	0.025	n	u	n
CCOC(=O)Cc1csc(NC(=S)NC(=O)c2ccc(F)cc2)n1	n	n	x	11	n	0.039	0.041	0.03	0.046	0.02
CN(Cc1ccccc1)c1ncnc2c1cnn2-c1ccccc1	x	n	n	x	x	x	x	x	x	x
Cc1ccc(C2CC2c2n[nH]c(=S)n2-c2cccc(Cl)c2)cc1 (stereo not drawn)	x	n	n	5.64	n	0.0272	n	0.011	u	n
CCC1=NN2C(=N)/C(=C/c3cc(C)n(Cc4ccccc4)c3C)C(=O)N=C2S1	x	x	n	n	x	x	x	x	x	x
COc1ccc(N2C(=S)N=C(Nc3cccc(C)c3)C23CCCCC3)cc1	n	n	x	4.3	n	0.011	n	0.011	n	0.011
CCCCSc1nnc(-c2ccc(OC)cc2)n1C	n	n	n	-5	n	n	n	n	n	n
O=C1Nc2ccc([N+](=O)[O-])cc2OC1CCN1CCN(Cc2ccccc2)CC1 (stereo not drawn)	n	n	x	-4.2	n	n	0.0263	n	0.0135	n
NC(=O)C12CCCC(Br)(CCC1)C2	n	x	n	n	x	x	x	x	x	x
CN1CCN(C(=S)NC(=O)c2ccc(-c3ccccc3)cc2)CC1	n	n	n	27	0.03	0.065	u	0.034	0.036	0.038
Fc1ccccc1/C=N/n1cc(-c2ccccc2)[nH]c1=S	x	x	n	74.8	0.0258	0.124	n	0.0534	0.067	0.0172
C/C(=N\NC(=O)c1ccc([N+](=O)[O-])c(C)c1)c1ccccc1Cl	n	n	n	12.2	u	0.0465	n	u	0.0412	u
COC(=O)N1N=C(c2ccc(Br)cc2)CC1(O)C(F)(F)F (stereo not drawn)	x	n	n	n	x	x	x	x	x	x
Cn1nc(C(F)(F)F)c(C#N)c1N1CCN(c2ccccc2F)CC1	n	n	n	n	x	x	x	x	x	x
